TRPC4 potent: allosterically enhances the mouse TRPC4 cation channel; Q9QUQ5; HEK293 TRPC4beta/mu-opioid, DAMGO EC20, Fluo-4 Ca2+ flux; stronger effect = higher value; B-score at 10 µM; hit rate 0.42% among 310,000;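 active means B-score of calcium response area above 5 SD of library B-scores, with initial fluorescence ratio within 5 SD of library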;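 further: B-score of integrated fluorescence ratio over time as area under calcium response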
Target sequence (Q9QUQ5 whole entry, looked up): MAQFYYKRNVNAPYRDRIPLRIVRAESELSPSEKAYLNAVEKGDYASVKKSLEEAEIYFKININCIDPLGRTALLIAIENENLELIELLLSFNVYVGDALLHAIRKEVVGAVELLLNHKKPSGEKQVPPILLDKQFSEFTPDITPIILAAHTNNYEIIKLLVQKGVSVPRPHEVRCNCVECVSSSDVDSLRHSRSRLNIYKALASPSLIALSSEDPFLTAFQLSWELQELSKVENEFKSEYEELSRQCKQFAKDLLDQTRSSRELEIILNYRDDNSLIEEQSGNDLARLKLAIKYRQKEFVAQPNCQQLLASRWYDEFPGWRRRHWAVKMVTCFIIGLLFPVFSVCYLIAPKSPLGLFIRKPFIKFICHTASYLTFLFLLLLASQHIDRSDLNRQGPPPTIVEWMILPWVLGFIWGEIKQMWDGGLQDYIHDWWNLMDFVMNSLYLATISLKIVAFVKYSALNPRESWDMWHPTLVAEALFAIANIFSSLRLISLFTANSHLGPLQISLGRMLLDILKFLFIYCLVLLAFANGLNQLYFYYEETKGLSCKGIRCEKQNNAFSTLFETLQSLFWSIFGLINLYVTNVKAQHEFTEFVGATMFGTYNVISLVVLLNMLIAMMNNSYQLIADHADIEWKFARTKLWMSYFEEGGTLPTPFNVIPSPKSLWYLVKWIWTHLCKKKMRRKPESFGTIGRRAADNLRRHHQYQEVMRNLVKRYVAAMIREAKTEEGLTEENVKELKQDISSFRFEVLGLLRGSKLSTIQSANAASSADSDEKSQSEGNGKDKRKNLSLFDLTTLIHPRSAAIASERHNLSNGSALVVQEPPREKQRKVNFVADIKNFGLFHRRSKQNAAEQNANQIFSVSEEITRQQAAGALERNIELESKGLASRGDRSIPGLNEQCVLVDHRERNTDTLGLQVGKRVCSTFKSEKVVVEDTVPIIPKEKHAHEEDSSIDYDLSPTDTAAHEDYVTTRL
TRPC4 agonist: TRPC4 (mouse) channel activation; HEK293 TRPC4beta/mu-opioid, Fluo4 calcium fluorescence; stronger effect = higher value; Q9QUQ5; hit rate 0.49% among 310,000; B-score at 10 µM;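 active means B-score above 5 SD of library B-scores, and initial fluorescence ratio not above library mean plus 5 SD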;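 further: positive B-score marks a calcium rise read as TRPC4 activation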
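System – HEK293 cells stably co-expressing mouse TRPC4beta and mu-opioid receptor · Signal – Fluo4 calcium-sensitive dye fluorescence, kinetic, 1 Hz baseline · Benchmarks – buffer (low) and maximal DAMGO (high) · Read-out – B score of integrated fluorescence ratio per well · Incubation – dye loading 45 min room temperature, 110 s kinetic read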
TRPC6 act: mouse TRPC6 channel activation. hit rate 0.13% among 310,000. B-score at 10 µM. HEK293-TRPC6 membrane potential dye fluorescence; stronger effect = higher value;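 active means B-score of the integrated fluorescence ratio above library mean plus 3 SD, and starting fluorescence ratio within library mean plus 5 SD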;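 further: higher score means more depolarization so channel activation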
TRPC4 inh: blocks the mouse TRPC4 cation channel; AID 2247; B-score at 10 µM; HEK293 TRPC4beta/mu-opioid, DAMGO-evoked Fluo4 calcium flux; stronger effect = lower value; hit rate 0.39% among 300,000; Q9QUQ5;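 active means B-score over 3 SD under the library average, no early fluorescence shift, positive overall ratio signal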
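Assay system: Stable TRPC4beta/mu-opioid receptor HEK293 cells | Reagent: DAMGO in two steps, submaximal then maximal | Compound dosing: Single concentration per test compound | Signal: Fluo4 Ca2+ flux fluorescence | Evaluation: Per-well B score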
TRPC6 inhibitor: blocks the mouse TRPC6 cation channel | AID 2553 | Q61143 | HEK293-TRPC6, membrane potential dye, ACh-evoked depolarization; stronger effect = lower value | B-score at 10 µM | hit rate 1.1% among 310,000;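 active means B-score under library mean minus 3 SD, initial fluorescence not abnormally high, positive integrated signal ratio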;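 further: B-score derived from integrated fluorescence ratio over the kinetic read; more negative B-score means stronger inhibition of depolarization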
TRPC4 spec 2: second selectivity test of TRPC6 inhibitors: effect on mouse TRPC4; hit rate 42% among 920; inhibition, % at 10 µM; shares compounds with TRPC6 inhibitor; HEK293 TRPC4/MOR, membrane potential dye fluorescence; channel activated by saturating DAMGO dose;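 active means compounds whose fluorescence signal differed from control wells by over 3 SD, either direction, in both duplicate plates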
TRPC4 spec: selectivity of TRPC6 inhibitors: effect on mouse TRPC4 | AID 2777 | shares compounds with TRPC6 inhibitor | activity change, negative = inhibition, % at 10 µM | HEK293 TRPC4/mu-opioid, membrane potential fluorescence | hit rate 61% among 920;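 active means rise or fall in signal beyond 3 SD of buffer-only wells in both replicate plates, either sign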;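 further: integrated kinetic ratio of fluorescence range over baseline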
HEK293 MPD ctr 2-1: parental HEK293 nonspecific activity of TRPC6 inhibitors, second screen | parental HEK293 membrane potential dye fluorescence; maximal acetylcholine challenge after compound addition | hit rate 31% among 920 | shares compounds with TRPC6 inhibitor | signal change vs control, % at 10 µM;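 active means membrane potential signal moving either way by over 3 SD of the maximum-effect control, in both duplicate plates, meaning non-specific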
HEK293 MPD ctr-1: counter-screen for TRPC6 inhibitors: effect in parental HEK293 cells | shares compounds with TRPC6 inhibitor | parental HEK293 membrane potential dye fluorescence | membrane potential signal change, % at 10 µM | hit rate 60% among 920 | AID 2780;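 active means membrane potential signal shifting up or down by more than 3 SD of buffer-only wells, on both duplicate plates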
HEK293 MPD ctr-2: parental HEK293 nonspecific activity of TRPC6 modulators; shares compounds with TRPC6 inhibitor; hit rate 51% among 2,400; membrane potential dye fluorescence; membrane potential signal change, % at 10 µM;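 active means membrane potential signal moves up or down beyond 5 SD from buffer-only wells, on both duplicate plates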
HEK293 MPD ctr 2-2: second counter-screen for TRPC6 modulators: effect in parental HEK293 cells; hit rate 14% among 2,400; membrane potential dye fluorescence; after compound, maximal acetylcholine stimulation; shares compounds with TRPC6 inhibitor; inhibition, % at 10 µM; AID 488926;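 active means membrane potential signal drops by more than 5 SD from the mean control signal, in both duplicate plates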;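 further: plate controls were acetylcholine ECmax control wells for no effect and buffer only wells for full effect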
TRPC4/MOR mod: tests whether TRPC6 modulators also affect mouse TRPC4. shares compounds with TRPC6 inhibitor. HEK293 TRPC4/mu-opioid, membrane potential fluorescence. percent change from control (negative = decrease, positive = increase), % at 10 µM. hit rate 69% among 2,400;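 active means membrane potential signal moved up or down beyond 5 SD of buffer control wells, in both duplicate plates, actives on both sides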;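 further: plate controls were assay buffer wells for no effect and DAMGO maximal-effect wells for full effect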
TRPC4 ctr inh 2: second check of whether TRPC6 modulators also affect mouse TRPC4; shares compounds with TRPC6 inhibitor; HEK293 TRPC4/mu-opioid, membrane potential dye fluorescence; stimulated with maximal-effect DAMGO; inhibition, % at 10 µM; hit rate 55% among 2,400;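 active means drop in membrane potential signal beyond 5 SD of the control wells in both duplicate plates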;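 further: TRPC4 counter screen for TRPC6 hits run under conditions tuned for TRPC6 not TRPC4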
TRPC6 block conf: confirmation of mouse TRPC6 inhibitors; shares compounds with TRPC6 inhibitor; HEK293-TRPC6, membrane potential dye, ACh-evoked depolarization; inhibition, % at 10 µM; hit rate 43% among 3,300; AID 488960;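 active means fluorescence ratio falls more than 5 SD below the full-stimulation control mean, in both duplicate runs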;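 further: integrated fluorescence ratio of peak minus minimum over baseline after agonist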
TRPC6 act confirm: mouse TRPC6 activator confirmation. shares compounds with TRPC6 inhibitor. HEK293-TRPC6 membrane potential dye fluorescence, FDSS. activation, % at 10 µM. hit rate 11% among 2,800;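 active means ratio signal rise beyond 5 SD above unstimulated control wells' mean, seen in both duplicate runs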;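 further: plate controls were buffer EC0 wells for no effect and acetylcholine ECmax response for full effect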
The depositor's hits bear a star; i = inactive; . = no result shown. In the library only some 2.3% were active in any assay of this set; here they are far more common.

SMILES	TRPC4 potent	TRPC4 agonist	TRPC6 act	TRPC4 inh	TRPC6 inhibitor	TRPC4 spec 2	TRPC4 spec	HEK293 MPD ctr 2-1	HEK293 MPD ctr-1	HEK293 MPD ctr-2	HEK293 MPD ctr 2-2	TRPC4/MOR mod	TRPC4 ctr inh 2	TRPC6 block conf	TRPC6 act confirm
O=C(c1ccccc1)N(c1ccccc1)C1C=CS(=O)(=O)C1 (centres undefined)	i	i	i	i	-6.3*	.	.	.	.	i	i	i	i	i	i
O=c1cc(C(F)(F)F)[nH]c2ccc(C(F)(F)F)cc12	i	i	i	i	-7*	i	15%*	i	11%*	.	.	.	.	105%*	.
CCN(CC)CCN(C(=O)c1ccc([N+](=O)[O-])cc1)c1nc2c(OC)cccc2s1	i	i	i	i	-6.3*	.	.	.	.	i	i	-12%*	36%*	i	i
N#Cc1cnn(Cc2ccccc2)c1N	i	i	i	i	-6.2*	.	.	.	.	i	i	i	i	i	i
CN(C)C(CNC(=O)CCNC(=O)c1ccc(Br)cc1)c1ccco1 (centres undefined)	i	i	i	i	i	.	.	.	.	.	.	.	.	.	.
Cc1ccc([N+](=O)[O-])cc1N=Nc1c(-c2ccc([N+](=O)[O-])cc2)[nH]n(C(N)=S)c1=O	i	i	i	i	-6.4*	.	.	.	.	i	i	i	48%*	48%*	i
CCN(CC)CCCNc1nc2ccccc2c2nc(-c3ccncc3)nn12	i	i	i	i	-7.2*	61%*	-23%*	-0.5%*	-316%*	.	.	.	.	69%*	i
CC(=O)O[C@]1(C(C)=O)CC[C@H]2[C@@H]3C[C@H](C)C4=CC(=O)CC[C@]4(C)[C@H]3CC[C@@]21C	i	i	i	i	i	.	.	.	.	.	.	.	.	.	.
CN1CCc2c(c3ccccc3n2Cc2ccccc2)C1	i	i	i	i	-5.4*	.	.	.	.	141%*	i	18%*	64%*	i	.
COc1ccccc1-c1ccc(/C=C2\C=CC(=O)O2)o1	i	i	31*	i	i	.	.	.	.	706%*	i	204%*	i	i	121%*
CC(C)=C(NC(=O)c1ccccc1)C(=O)NCCc1nc2ccccc2[nH]1	i	i	i	i	i	.	.	.	.	.	.	.	.	.	.
O=C(Nc1ccc(F)cc1)N1CCN(c2nc3ccccc3s2)CC1	i	i	i	i	i	.	.	.	.	.	.	.	.	.	.
CC(C)c1ccccc1NC(=O)COC(=O)/C=C/c1cccc([N+](=O)[O-])c1	i	i	i	i	i	.	.	.	.	.	.	.	.	.	.
CCOC(=O)N1CCC(N2CCN(C3CCCC3)C(CCO)C2)CC1 (centres undefined)	i	i	i	i	-8.2*	i	i	i	i	.	.	.	.	i	i
CCN(CC)CCOC(=O)c1ccc(NC(=O)C2(c3ccccc3)CCCC2)cc1	i	i	i	i	-5.2*	.	.	.	.	125%*	i	16%*	58%*	i	.
CCOC(=O)c1sc2ncnc(N3CCN(C)CC3)c2c1C	i	i	i	i	-5.5*	.	.	.	.	-118%*	i	-20%*	34%*	i	i
Cc1ccc2[nH]c(C)c(/C=C/c3cc[n+](C)cc3)c2c1	i	i	i	i	i	.	.	.	.	.	.	.	.	.	.
O=c1c2cc(F)ccc2[nH]c(=S)n1Cc1ccc(F)cc1	i	i	i	i	i	.	.	.	.	.	.	.	.	.	.
CC(=O)/C(C(=N)N1CCN(C(c2ccccc2)c2ccccc2)CC1)=C(\C)O	i	i	i	i	-7*	i	i	i	i	.	.	.	.	i	i
Cc1ccccc1NC(=O)CC(O)(C(F)(F)F)C(F)(F)F	i	i	i	i	i	.	.	.	.	.	.	.	.	.	.
CC1C/C(=N/NC(=O)c2ccc(CSc3nc4ccccc4[nH]3)cc2)CC(C)(C)C1 (centres undefined)	i	i	i	i	i	.	.	.	.	.	.	.	.	.	.
COc1cccc2sc3ccc(C#CC4(N)CCCCC4)cc3c(=O)c12	i	i	i	i	-9.2*	59%*	-15%*	i	-228%*	.	.	.	.	57%*	i
CNC(=S)N/N=C/c1cn(Cc2c(F)cccc2Cl)c2ccccc12	i	i	i	i	-5.3*	.	.	.	.	i	i	i	i	i	.
O=C(Nc1ccncc1)c1ccc(N2CCCC2=O)cc1	i	i	i	i	-7.1*	.	.	.	.	-238%*	i	-42%*	34%*	i	i
Cc1cc(=O)c2cccc(Br)c2[nH]1	i	i	i	i	i	.	.	.	.	.	.	.	.	.	.
CCN1CCN(c2nc3ccccc3nc2C(C#N)C(=O)OCc2ccccc2)CC1 (centres undefined)	i	i	i	i	-7.3*	40%*	-19%*	i	-200%*	.	.	.	.	i	i
CCN(CC)CCCNC(=O)CCC(=O)Nc1ccc2nc(N3CCCCC3)cc(C)c2c1	i	i	i	i	i	.	.	.	.	.	.	.	.	.	.
C/C=C1\COC(C(=O)NCCCN2CCCC2=O)(C(F)(F)F)C=C1C=C(C)C (centres undefined)	i	i	i	i	i	.	.	.	.	.	.	.	.	.	.

Assay outcomes from PubChem.
